An excerpt weighted towards active compounds, which were near 3.9% of everything screened.
Gli-Sufu antag: Gli-Sufu pathway antagonism | inhibition, % at 5 µM | 340,000 tested, 0.74% active | AID 588413 | Sufu-KO-LIGHT fibroblasts, Gli luciferase reporter luminescence;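 active means inhibition above about 55%, limit read from the data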;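 further: 0% = DMSO-treated cells and 100% = wells with medium but no cells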
CHOP inhibitor: blocks CHOP induction under ER stress; 220,000 tested, 3.8% active; inhibition, % at 10 µM; CHO-K1 CHOP-promoter luciferase, tunicamycin-induced, 15-18 h;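 active means compounds that reduced the stress-induced luciferase reporter signal by more than about 70% of percent inhibition, limit read from the data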;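 further: 0% = tunicamycin plus vehicle and 100% = wells without tunicamycin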
Jurkat NFkB inh: lowers PMA/ionomycin-induced NF-kB signal in Jurkat cells | PMA/ionomycin-induced NF-kB luciferase reporter, luminescence | inhibition, % at 4 µM | 330,000 tested, 0.53% active; in the data active means inhibition above about 50%
697 NFkB inh: inhibitors of the PMA/ionomycin-induced NF-kB reporter in 697 B cells | 330,000 tested, 0.33% active | 697 B-cell NF-kB luciferase reporter, 16 h | inhibition, % at 4 µM | AID 435022; in the data active means inhibition above about 35%
UPR XBP1 act: adaptive UPR (XBP1) activation; AID 463104; CHO-XBP1 luciferase reporter, IRE1-XBP1 UPR activation, luminescence; percent of tunicamycin response, DMSO as zero; 330,000 tested, 0.33% active; activation, % at 20 µM;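 active means versus positive control, 20 µM dose yields 30% or more activation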;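 further: 100% = tunicamycin at 10 µg/mL and 0% = DMSO only wells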
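Test system: CHO-XBP1 luciferase reporter cells | Buffer or medium: Serum-containing F12 medium, 10% FBS | Schedule: 6 h compound exposure at 37 °C, 5% CO2 | Detection: Steady-Glo luciferase glow luminescence, 10 min after reagent addition | Read-out basis: Activation, % of tunicamycin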
UPR CHOP act: apoptotic UPR (CHOP) activation; activation, % at 10 µM; CHO-CHOP luciferase reporter, luminescence; percent of tunicamycin response over DMSO baseline; 330,000 tested, 0.34% active; AID 449763;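 active means at 10 µM dose, activation of 40% or more, normalized to positive control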;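 further: 100% = tunicamycin at 10 µg/mL and 0% = DMSO alone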
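System: CHO-CHOP luciferase reporter cell line; amount: 500 cells/well; buffer or medium: F12 medium containing 10% fetal bovine serum; incubation: 6 h compound exposure at 37 °C after overnight seeding; measured by: luciferase luminescence after 10 min with Steady-Glo reagent; evaluation: % reporter activation, DMSO baseline versus tunicamycin full activation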
697 NFkB conf: lowers PMA/ionomycin-induced NF-kB signal in 697 B cells; shares compounds with 697 NFkB inh; 2,000 tested, 35% active; inhibition, % at 4 µM; 697 B-cell NF-kB luciferase, 16 h; AID 449746; in the data active means inhibition mostly above about 28%, no sharp cut-off; inactive means mostly below about 22%
* marks the source's active call; other numbers are inactive results; i = inactive; · = no result given.

SMILES	Gli-Sufu antag	CHOP inhibitor	Jurkat NFkB inh	697 NFkB inh	UPR XBP1 act	UPR CHOP act	697 NFkB conf
CCOC(=O)Nc1sc(C)nc1-c1ccccc1	-1	19	-5	-11	-2	1	·
CCOC(=O)C1=CCN(Cc2ccccc2)CC1	12	·	-7	-3	-3	1	·
CC(=O)Nc1ccc(NC(=O)C(C)OC(=O)CCCOc2ccc(Cl)c(C)c2)cc1 (stereo not drawn)	6	·	9	2	-7	-2	·
Cc1ccc(-c2cc3nc(C)cc(NCc4ccco4)n3n2)cc1	-48	-20	-130	-256	0	5	-238
COc1ccccc1-c1cc(C(F)(F)F)nc(N2CCN(c3ccccc3)CC2)n1	2	23	-4	7	0	0	·
NS(=O)(=O)c1ccc(CCNC(=O)CSc2nc3ccsc3c(=O)n2CC2CCC(C(=O)O)CC2)cc1 (stereo not drawn)	-12	-5	3	36*	1	1	10
COc1cc(N2Cc3ccccc3C2)ccc1C=O	-52	·	-41	-250	-3	2	-209
C#Cc1ccc(CN2CCCC(C(=O)Nc3ccccc3Oc3cccnc3)C2)cc1 (stereo not drawn)	-8	·	0	2	-5	-1	·
Cc1noc(C)c1-c1ccc2ncnc(NCC3CCCCN3C)c2c1 (stereo not drawn)	23	·	-20	36*	-1	1	26
CC1(C)CC(=O)C(N=Nc2cccc(S(=O)(=O)N3CCOCC3)c2)=C(O)C1	5	-14	9	38*	-1	2	16
Cc1cc(C(=O)COC(=O)c2cccn2C)c(C)n1Cc1ccco1	-76	24	-133	-305	-9	-3	-240
O=C(N/N=C\c1ccc(Cl)s1)C1COc2ccccc2O1 (stereo not drawn)	-4	15	37	11	5	3	·
Cc1ccc2nc(NC(=O)c3ccco3)sc2c1	-38	42	-52	-250	-10	-7	-271
COc1ccc(/C=N/n2c(-c3ccccc3)n[nH]c2=S)cc1	-18	·	-7	-22	-4	2	·
COc1ccc(C)cc1N1CC(C(=O)OCc2nc(N)nc(Nc3ccccc3C)n2)CC1=O (stereo not drawn)	-13	·	6	18	-3	-1	·
CCN(CC)c1ccc(/C=N/N=C(c2ccccc2)c2ccccc2)c(O)c1	2	32	9	35*	-2	-1	27*
Cc1ccc(C(=O)N(CC(C)C)c2c(N)n(Cc3ccccc3)c(=O)[nH]c2=O)o1	4	·	-4	13	1	1	·
CCOc1cc2nc(-c3ccc(OC)c(OC)c3)nc(N3CCOCC3)c2cc1OC	-7	13	-40	45*	5	0	38*
COc1ccc2nc(Sc3c([N+](=O)[O-])nc(C)n3Cc3ccccc3)[nH]c2c1	3	-61	-9	39*	0	1	47*
O=C(CC(O)c1ccncc1)c1ccccc1O (stereo not drawn)	-3	·	·	·	·	·	·
COc1ccc(/C=C\C(=O)O[C@@H]2C(O)C(O[C@@H]3OC(C)[C@H](O[C@@H]4OCC(O[C@H]5O[C@H](CO)[C@@H](O)C(O)C5O)C(O)C4O)C(O)C3O)[C@H](OC(=O)[C@]34CCC(C)(C)C[C@@H]3C3=CCC5[C@@]6(C)CC(O)C(O[C@@H]7OC(CO)C(O)[C@H](O)[C@H]7O)[C@@](C)(C(=O)O)C6CC[C@@]5(C)[C@]3(CO)CC4)O[C@H]2C)cc1 (stereo partly drawn)	33	·	29	49*	21	5	44*
O=C(/C=C/Nc1ccccc1F)c1cccs1	-72	39	-112	-349	-4	-5	-88
COc1ccc(C2=NS(=O)(=O)N(C)C(C(=O)N3CCN(C)CC3)=C2)cc1	-4	·	-7	9	-2	0	·
COc1ccc2c(c1OC)C(=O)OC2Nc1ccccn1 (stereo not drawn)	1	4	23	35*	0	0	6
COc1ccccc1N(Cc1ccccc1)S(=O)(=O)c1cccc(C(=O)Nc2cc(C)ccn2)c1	-20	·	-94	-412	-7	-3	-446
CCOC(=O)C1CCN(C(=O)c2cccc(S(=O)(=O)N3c4ccccc4CC3C)c2)CC1 (stereo not drawn)	4	·	24	8	0	0	·
C[n+]1cn(CC(O)COCc2ccccc2)c2ccccc21 (stereo not drawn)	-19	10	-5	3	3	-1	·

Screening results from PubChem BioAssay.
